# Activity calls are given as the source filed them. The calls are words filed in the database; no cut-off is given here.
# Experiments:
# [1] = tested on: Staphylococcus aureus; assay: Antibacterial activity against clinical isolates of Staphylococcus aureus DM4001R after 24 hrs by […]; format: functional
# [2] = tested on: Staphylococcus aureus; assay: Antibacterial activity against clinical isolates of methicillin-resistant Staphylococcus aureus DM9808R after 24 hrs by […]; format: functional
# [3] = tested on: Staphylococcus aureus; assay: Antibacterial activity against clinical isolates of methicillin-resistant Staphylococcus aureus DM21455 after 24 hrs by […]; format: functional; details: DM21455, 24 h
# [4] = tested on: Bacillus cereus; assay: Antibacterial activity against clinical isolates of Bacillus cereus ATCC 11778 after 24 hrs by […]; format: functional; details: ATCC 11778, 24 h
# [5] = Hemolytic activity against New Zealand white rabbit RBC after 1 hr by microplate reader analysis; format: ADME, cell-based, Oryctolagus cuniculus, Erythrocyte; details: rabbit red blood cells
# Method in brief: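 Rabbit RBCs spun from serum at 3,000 rpm for 10 min and washed twice in PBS. Mixed with compound in DMF at 4% v/v RBCs, 1 h at 37 °C. After centrifugation, hemoglobin in the supernatant read at 576 nm. 2% Triton X-100 was the positive control and 1% DMF the negative control.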
# [6] = tested on: Staphylococcus aureus; assay: Induction of membrane permeabilization in clinical isolates of Staphylococcus aureus DM4001 at 10 uM measured for 200 sec by SYTOX green influx assay; format: functional, organism-based
# Method in brief: (§1)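 Exponential-phase cells washed twice in 20 mM PBS pH 7 and adjusted to OD620 0.09. Given 3 µM SYTOX Green and kept in the dark until fluorescence was stable, then compound added. Fluorescence followed in a stirred cuvette at ex 504/em 523 nm. Melittin 10 µg/mL was the positive control. Run at least twice; one run reported.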
# [7] = tested on: Staphylococcus aureus; assay: Induction of membrane disruption in clinical isolates of Staphylococcus aureus DM4001 assessed as membrane integrity incubated for 10 mins by live/dead baclight bacterial viability assay relative to control; format: functional; set-up: concentration or dose not given beside the values
# Method in brief: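 Exponential-phase cells washed in 0.9% saline, OD670 0.3, exposed to compound 10 min at room temperature. Pelleted, resuspended, then stained with SYTO 9 (10 µM) plus propidium iodide (60 µM) 15 min dark. Excitation 485 nm, emission 500–700 nm; green/red ratio converted to % damage using standards of 0–100% isopropanol-killed cells.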
# [8] = Membrane permeabilization activity assessed as release of calcein from DOPE/DOPG large unilamellar vesicles at 0.125 to 0.5 compound:lipid ratio incubated for 30 mins by fluorescence assay; format: ADME; details: 0.5 h
# Method in brief: (§2)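 Freeze-thawed, extruded, then gel-filtered. Final lipid 50 µM with compound added from DMF (<0.2%). Fluorescence at ex 490/em 520 nm over 30 min; 0.1% Triton X-100 defined 100% lysis.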
# [9] = tested on: Staphylococcus aureus; assay: Induction of membrane permeabilization in clinical isolates of Staphylococcus aureus DM4001 at 50 uM by SYTOX green uptake assay; format: functional; method in brief: as §1
# [10] = tested on: Staphylococcus aureus; assay: Induction of membrane permeabilization in clinical isolates of Staphylococcus aureus DM4001 assessed as ATP leakage at 50 uM incubated for 10 mins by firefly luciferase based luminometry analysis; format: functional
# Method in brief: (§3)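 Exponential-phase cells washed twice in 20 mM PBS pH 7 and set to OD620 0.3. Exposed 10 min at 37 °C, then spun at 4000 rpm for 5 min. Supernatant mixed with luciferase reagent (1 mM DTT, 0.5 mM D-luciferin, 1.25 µg/mL firefly luciferase). Luminescence read over 30 cycles.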
# [11] = Membrane permeabilization activity assessed as release of calcein from DOPE/DOPG liposomes at lipid:compound ratio of 4 incubated for 30 mins by fluorescence assay; format: ADME; details: 0.5 h; method in brief: as §2
# [12] = Membrane permeabilization activity assessed as release of calcein from DOPC liposomes at lipid:compound ratio of 4 incubated for 30 mins by fluorescence assay; format: ADME; details: 0.5 h; method in brief: as §2
# [13] = Membrane permeabilization activity assessed as release of calcein from DOPE/DOPG liposomes at lipid:compound ratio of 8 incubated for 30 mins by fluorescence assay; format: ADME; details: 0.5 h; method in brief: as §2
# [14] = Membrane permeabilization activity assessed as release of calcein from DOPC liposomes at lipid:compound ratio of 8 incubated for 30 mins by fluorescence assay; format: ADME; details: 0.5 h; method in brief: as §2
# [15] = Membrane permeabilization activity assessed as release of calcein from DOPE/DOPG liposomes at lipid:compound ratio of => 16 incubated for 30 mins by fluorescence assay; format: ADME; details: 0.5 h; method in brief: as §2
# [16] = Membrane permeabilization activity assessed as release of calcein from DOPC liposomes at lipid:compound ratio of => 16 incubated for 30 mins by fluorescence assay; format: ADME; details: 0.5 h; method in brief: as §2
# [17] = Selectivity index, ratio of HC50 for hemolytic activity against New Zealand white rabbit RBC to MIC for clinical isolates of Staphylococcus aureus DM4001
# [18] = tested on: Staphylococcus aureus; assay: Induction of membrane permeabilization in clinical isolates of Staphylococcus aureus DM4001 at MIC by SYTOX green uptake assay; format: functional; method in brief: as §1
# [19] = tested on: Staphylococcus aureus; assay: Induction of membrane permeabilization in clinical isolates of Staphylococcus aureus DM4001 assessed as ATP leakage at MIC incubated for 10 mins by firefly luciferase based luminometry analysis; format: functional; method in brief: as §3
# [20] = tested on: Staphylococcus aureus; assay: Induction of membrane permeabilization in clinical isolates of Staphylococcus aureus DM4001 by SYTOX green uptake assay; format: functional; method in brief: as §1
# [21] = Membrane permeabilization activity assessed as release of calcein from DOPC liposomes at 16 to 64 lipid:compound ratio incubated for 30 mins by fluorescence assay; format: ADME; details: 0.5 h
# [22] = tested on: Staphylococcus aureus; assay: Bactericidal activity against clinical isolates of methicillin resistant Staphylococcus aureus DM21455 assessed as log reduction in viability measured up to 300 mins by time kill kinetic study; format: functional, organism-based
# Method in brief: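 Colonies from 18–22 h TSA plates suspended in 0.31 mM phosphate buffer pH 7.2 at 10^5–10^6 CFU/mL. Treated at 1×, 2× and 4× MIC at 35 °C, sampled at 10 min, 30 min, 1 h, 2 h and 5 h. Ten-fold dilutions spread on MHA, 35 °C for 48–72 h, colonies counted. Detection limit 100 CFU/mL; bactericidal means 3-log drop versus untreated.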
Compound,MIC [1] [µg/mL],MIC [2] [µg/mL],MIC [3] [µg/mL],MIC [4] [µg/mL],HC50 at 1 h [5] [µg/mL],Activity [6],Activity [7] [%],Selectivity ratio [17],Activity [18] [cps],Activity [19] [µM],other results
CCN(CC)CCCCCCCCCCOc1cc2oc3cc(OCCCCCCCCCCN(CC)CC)c(OC)c(CC=C(C)C)c3c(=O)c2c(O)c1CC=C(C)C,> 50,> 50,> 50,> 50,200,inactive,100,,,,Activity [8]: > 70%
CCN(CC)CCOc1cc2oc3cc(OCCN(CC)CC)c(OC)c(CC=C(C)C)c3c(=O)c2c(O)c1CC=C(C)C,> 50,> 50,> 50,> 50,> 200,Active,64.1,,,,
COc1c(OCCCCN(C)Cc2ccccc2)cc2oc3cc(OCCCCN(C)Cc4ccccc4)c(CC=C(C)C)c(O)c3c(=O)c2c1CC=C(C)C,> 50,> 50,> 50,> 50,> 200,,,,,,Activity [9]: 1778 cps; Activity [10]: 574 nM
CCN(CC)CCCCOc1ccc2c(=O)c3c(O)cc(OCCCCN(CC)CC)cc3oc2c1,> 50,> 50,> 50,> 50,> 200,,,,,,Activity [11]: Not Active; Activity [12]: Not Active; Activity [13]: Not Active; Activity [14]: Not Active; Activity [15]: Not Active; Activity [16]: Not Active
CCN(CC)CCCCOc1cc2oc3cc(OCCCCN(CC)CC)c(OC)c(CC=C(C)C)c3c(=O)c2c(O)c1CC=C(C)C,0.39,0.78,0.39,3.12,,Active,37.8,50.4,61679,2.235,Activity [8]: > 70%; Activity [15]: > 70%; Activity [16]: > 70%
CCN(CC)CCCCOc1cc2oc3cc(OCCCCN(CC)CC)c(OC)c(CC=C(C)C)c3c(=O)c2c(OCCCCN(CC)CC)c1CC=C(C)C,12.5,50,25,50,> 200,,,,,,Activity [20]: 4305.1 cps
CCN(CC)CCCOc1cc2oc3cc(OCCCN(CC)CC)c(OC)c(CC=C(C)C)c3c(=O)c2c(O)c1CC=C(C)C,0.78,0.78,0.39,6.25,,Active,46.2,20.9,,,
COc1c(OCCCCN(C)C)cc2oc3cc(OCCCCN(C)C)c(CC=C(C)C)c(O)c3c(=O)c2c1CC=C(C)C,3.12,3.12,3.12,6.25,32.1,,,10.3,23925,3.769,Activity [21]: Active
CCCCN(CC)CCCCOc1cc2oc3cc(OCCCCN(CC)CCCC)c(OC)c(CC=C(C)C)c3c(=O)c2c(O)c1CC=C(C)C,12.5,6.25,25,25,> 200,,,> 16,64790,12.48,
CN[C@@H](CC(C)C)C(=O)N[C@H]1C(=O)N[C@@H](CC(N)=O)C(=O)N[C@H]2C(=O)N[C@H]3C(=O)N[C@H](C(=O)N[C@@H](C(=O)O)c4cc(O)cc(O)c4-c4cc3ccc4O)[C@H](O)c3ccc(c(Cl)c3)Oc3cc2cc(c3O[C@H]2O[C@@H](CO)[C@H](O)[C@@H](O)[C@@H]2O[C@@H]2C[C@@](C)(N)[C@@H](O)[C@@H](C)O2)Oc2ccc(cc2Cl)[C@H]1O,,,,,,,,,,,Activity [22]: inactive

# Source: ChEMBL document CHEMBL3751813, “Nonpeptidic Amphiphilic Xanthone Derivatives: Structure-Activity Relationship and Membrane-Targeting Properties” (J Med Chem, 2016)
